# Test results: ChEMBL document CHEMBL2150881, “JD-5006 and JD-5037: peripherally restricted (PR) cannabinoid-1 receptor blockers related to SLV-319 (Ibipinabant) as metabolic disorder therapeutics devoid of CNS liabilities” (Bioorg Med Chem Lett, 2012)
# Active and inactive are the calls of the source. No cut-off for these calls is given here.
# What was measured:
# [1] = biological target: Cannabinoid receptor 2 (Homo sapiens, UniProt P34972); assay: Displacement of 3[H]ligand from recombinant human CB2 receptor
# Method in brief: (§1)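 Radioligand displacement from human recombinant CB1 and CB2 protein by a [³H] ligand. Initial screen at two concentrations in duplicate, with values >100 nM estimated. Percent inhibition read at 100 nM. IC₅₀ taken from four-point concentration curves run in duplicate.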
# [2] = biological target: T1, Cannabinoid receptor 1 (Homo sapiens, UniProt P21554); assay: Displacement of 3[H]ligand from recombinant human CB1 receptor; method in brief: as §1
# [3] = system: MDCK; assay: Efflux ratio of permeability from […] in MDR expressing MDCK cells; type: ADME, cell-based, Canis lupus familiaris; conditions: dog, mdck
# [4] = system: MDCK; assay: (§2) Apparent permeability from basolateral to apical side in MDR expressing MDCK cells by LC-MS-MS analysis; type: ADME, cell-based, Canis lupus familiaris; conditions: dog, mdck
# Method in brief: (§3)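 Permeability measured across MDR-MDCK kidney cell monolayers, giving apparent permeability (Papp) in the apical-to-basolateral and basolateral-to-apical directions.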
# [5] = system: MDCK; assay: (§4) Apparent permeability from apical to basolateral side in MDR expressing MDCK cells by LC-MS-MS analysis; type: ADME, cell-based, Canis lupus familiaris; conditions: dog, mdck; method in brief: as §3
# [6] = system: Mus musculus; assay: Antidyslipidemic activity in DIO mouse model assessed as reduction in terminal fasting triglyceride level at 3 mg/kg, po for 21 days; type: functional; design: scale not given: the % may be the effect or the level left
# Method in brief: (§5)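 Diet-induced obese mice dosed orally at 3, 10 and 30 mg/kg for 21 days alongside vehicle controls. Plasma triglycerides, ALT and terminal liver weight were measured at the end of dosing. p-values were given for each dose.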
# [7] = system: Mus musculus; assay: Antidyslipidemic activity in DIO mouse model assessed as reduction in terminal liver weight at 3 to 30 mg/kg, po for 21 days; type: functional; design: scale not given: the % may be the effect or the level left; conditions: dose mg/kg 3-30; method in brief: as §5
# [8] = system: Mus musculus; assay: In vivo receptor occupancy at CB1 receptor in mouse hippocampus assessed as inhibition of [3H]SR141716A binding at 30 mg/kg, po for 3 days measured after 1 hr post last dose; type: functional
# Method in brief: (§6)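 Chow-fed mice dosed orally once daily at 3 or 30 mg/kg for 3 consecutive days, killed 1 h after the last dose. [3H]SR141716A was given by lateral tail-vein injection 30 min before euthanasia. Hippocampus, cerebellum and brain stem (reference region) were scintillation-counted as DPM/mg. Binding potential = (receptor − reference)/reference. Occupancy (%) = 100 × (vehicle BP − drug BP)/vehicle BP. 5 animals per dose.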
# [9] = system: Mus musculus; assay: Antidyslipidemic activity in DIO mouse model assessed as reduction in terminal fasting triglyceride level at 30 mg/kg, po for 21 days; type: functional; design: scale not given: the % may be the effect or the level left; method in brief: as §5
# [10] = biological target: Cannabinoid receptor 1 (Mus musculus) (UniProt P47746); conditions: Cerebellum, 30 mg/kg
# [11] = system: Mus musculus; assay: In vivo receptor occupancy at CB1 receptor in mouse cerebellum assessed as inhibition of [3H]SR141716A binding at 3 mg/kg, po for 3 days measured after 1 hr post last dose; type: functional; method in brief: as §6
# [12] = system: Mus musculus; assay: Antidyslipidemic activity in DIO mouse model assessed as reduction in terminal ALT level at 3 to 30 mg/kg, po for 21 days; type: functional; design: scale not given: the % may be the effect or the level left; conditions: dose mg/kg 3-30; method in brief: as §5
# [13] = system: Mus musculus; assay: In vivo receptor occupancy at CB1 receptor in mouse hippocampus assessed as inhibition of [3H]SR141716A binding at 3 mg/kg, po for 3 days measured after 1 hr post last dose; type: functional; method in brief: as §6
# [14] = system: Mus musculus; assay: Antidiabetic activity in high fat diet-fed diabetes mouse model assessed as reduction in glucose level at 20 mg/kg for 7 days by glucose tolerance test; type: functional, organism-based; design: dose 20 mg/kg
# Method in brief: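 Mice kept on high-fat diet for 14 weeks were given 20 mg/kg PO for seven days. They were then challenged with glucose at 2 g/kg body weight, and glucose elimination was followed.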
# [15] = system: Mus musculus; assay: Antidiabetic activity in high fat diet-fed diabetes mouse model assessed as […] in insulin sensitivity at 20 mg/kg for 7 days by glucose tolerance test; type: functional, organism-based; design: dose 20 mg/kg
# [16] = biological target: T1, Cannabinoid receptor 1; assay: Inverse agonist activity against CB1 receptor expressed in human CHO cells assessed as effect on forskolin-stimulated cAMP level; type: functional, cell-based
# [17] = system: Mus musculus; assay: Antidyslipidemic activity in DIO mouse model assessed as reduction in terminal fasting triglyceride level at 3 to 30 mg/kg, po for 21 days; type: functional; design: scale not given: the % may be the effect or the level left; conditions: dose mg/kg 3-30; method in brief: as §5
# [18] = as §2; type: ADME, cell-based, Canis lupus familiaris; conditions: dog, MDCK-MDR1; method in brief: as §3
# [19] = as §4; type: ADME, cell-based, Canis lupus familiaris; conditions: dog, MDCK-MDR1; method in brief: as §3
# [20] = Plasma concentration in chow fed mouse at 20 mg/kg, po for 3 days measured after 1 hr post last dose; type: ADME, organism-based; design: dose 20 mg/kg, route oral
# Method in brief: (§7)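 Chow-fed mice were dosed orally at 100 or 20 mg/kg for 3 consecutive days. Plasma and brain were taken 1 h after the last dose. Proteins were precipitated with 3× volume ice-cold acetonitrile containing internal standard, then centrifuged 15 min at 4 °C. Analysis by LC/MS/MS against calibrators in plasma or brain homogenate (1000 to 1.6 nM). Brain is given as ng/gm and also as % of plasma.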
# [21] = Drug uptake in chow fed mouse brain at 20 mg/kg, po for 3 days measured after 1 hr post last dose; type: ADME, organism-based; design: dose 20 mg/kg, route oral; conditions: read-out: Drug uptake; method in brief: as §7
# T1 sequence (P21554 whole entry): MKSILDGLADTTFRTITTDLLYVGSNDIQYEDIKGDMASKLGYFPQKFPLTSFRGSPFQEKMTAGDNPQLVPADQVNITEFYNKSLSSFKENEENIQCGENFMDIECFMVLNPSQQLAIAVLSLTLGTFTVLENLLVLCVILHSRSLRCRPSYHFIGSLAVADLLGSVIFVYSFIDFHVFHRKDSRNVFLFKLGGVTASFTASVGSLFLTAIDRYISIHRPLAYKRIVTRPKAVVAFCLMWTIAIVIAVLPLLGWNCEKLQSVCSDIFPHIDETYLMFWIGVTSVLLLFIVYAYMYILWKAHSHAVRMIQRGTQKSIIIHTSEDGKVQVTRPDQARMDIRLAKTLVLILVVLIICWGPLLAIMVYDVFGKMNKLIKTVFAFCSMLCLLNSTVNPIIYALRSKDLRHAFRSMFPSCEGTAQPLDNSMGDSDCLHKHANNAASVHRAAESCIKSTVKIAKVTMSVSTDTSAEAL
# Cannabinoid receptor 2, sequence (P34972 whole entry): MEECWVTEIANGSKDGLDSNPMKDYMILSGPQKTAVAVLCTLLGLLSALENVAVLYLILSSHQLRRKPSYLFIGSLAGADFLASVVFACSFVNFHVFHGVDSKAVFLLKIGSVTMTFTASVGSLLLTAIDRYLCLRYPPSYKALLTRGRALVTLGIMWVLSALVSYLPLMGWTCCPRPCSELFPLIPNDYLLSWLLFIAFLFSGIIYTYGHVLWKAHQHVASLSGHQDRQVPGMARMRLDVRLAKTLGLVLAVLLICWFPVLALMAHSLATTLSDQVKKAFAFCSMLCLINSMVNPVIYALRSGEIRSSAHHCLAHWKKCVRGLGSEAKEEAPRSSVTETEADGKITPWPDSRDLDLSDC
# Cannabinoid receptor 1 (Mus musculus), sequence (P47746 whole entry): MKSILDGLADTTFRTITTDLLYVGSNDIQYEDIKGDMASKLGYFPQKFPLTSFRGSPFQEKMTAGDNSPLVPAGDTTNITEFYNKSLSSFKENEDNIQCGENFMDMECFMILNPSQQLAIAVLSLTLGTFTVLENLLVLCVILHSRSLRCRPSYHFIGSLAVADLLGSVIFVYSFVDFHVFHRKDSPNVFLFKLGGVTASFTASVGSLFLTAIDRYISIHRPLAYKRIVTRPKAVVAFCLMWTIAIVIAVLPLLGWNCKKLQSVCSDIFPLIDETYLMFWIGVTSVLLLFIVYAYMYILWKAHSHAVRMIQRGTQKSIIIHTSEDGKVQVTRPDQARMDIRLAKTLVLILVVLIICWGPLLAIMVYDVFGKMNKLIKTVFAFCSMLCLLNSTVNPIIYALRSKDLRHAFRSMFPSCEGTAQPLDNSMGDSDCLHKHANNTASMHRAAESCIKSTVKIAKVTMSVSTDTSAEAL
SMILES,IC50 [1],IC50 [2],Activity [7],Occ [8],Occ [10],Occ [11],Activity [12],Occ [13],Activity [14],Activity [15],further results
NC(=O)CNC(=O)CN/C(=N\S(=O)(=O)c1ccc(Cl)cc1)N1CC(c2ccccc2)C(c2ccc(Cl)cc2)=N1 (stereo unspecified),> 5 µM,0.025 µM,–,–,–,–,–,–,–,–,Ratio [3]: 112; Papp [4]: 223 nm/s; Papp [5]: 0.2 ucm/s
CN/C(=N\S(=O)(=O)c1ccc(Cl)cc1)N1CC(c2ccccc2)C(c2ccc(Cl)cc2)=N1 (racemic) [RAC-IBIPINABANT],–,–,25%,100%,102%,15%,56%,15%,–,–,Activity [6]: 22%; Activity [9]: 19%
NC(=O)CN/C(=N\S(=O)(=O)c1ccc(Cl)cc1)N1CC(c2ccccc2)C(c2ccc(Cl)cc2)=N1 (racemic) [listing 1 of 2 here],–,–,–,–,–,–,–,–,Active,Active,–
NC(=O)CN/C(=N\S(=O)(=O)c1ccc(Cl)cc1)N1CC(c2ccccc2)C(c2ccc(Cl)cc2)=N1 (racemic) [listing 2 of 2 here],5 µM,0.018 µM,17%,–,–,–,49%,–,–,–,IC50 [16]: 0.018 µM; Activity [17]: 26%; Papp B→A [18]: 605 nm/s; Papp A→B [19]: 18 nm/s
Cc1c(C(=O)NN2CCCCC2)nn(-c2ccc(Cl)cc2Cl)c1-c1ccc(Cl)cc1 [RIMONABANT],–,–,–,100%,87%,12%,–,10%,Active,Active,concentration at 1 h [20]: 1.2 µg/mL; concentration at 1 h [21]: 1080 ng/g
